# Test results reported in ChEMBL document CHEMBL1123920, “Leukotriene D4 antagonists and 5-lipoxygenase inhibitors. Synthesis of benzoheterocyclic [(methoxyphenyl)amino]oxoalkanoic acid esters” (J Med Chem, 1987).
# pIC50: −log10 of the molar value.
# Legend:
# [1] = test system: Cavia porcellus; assay: Ability to inhibit the Ovalbumin induced bronchospasm in guinea pig was determined in vivo at a dose of 50 mg/kg id; type: functional; conditions: route intraduodenal
# Method in brief: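 Guinea pigs were challenged with LTD4 or ovalbumin to induce bronchospasm, and test agent was given intraduodenally. Read-out is percent inhibition of bronchospasm. Significance uses a two-tailed Student's t test (p < 0.05). N is the number of treated animals.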
# [2] = molecular target: T1, Polyunsaturated fatty acid 5-lipoxygenase (Rattus norvegicus, UniProt P12527); assay: (§1) Ability to inhibit Lipoxygenase in vitro was determined
# T1 sequence (P12527 whole entry): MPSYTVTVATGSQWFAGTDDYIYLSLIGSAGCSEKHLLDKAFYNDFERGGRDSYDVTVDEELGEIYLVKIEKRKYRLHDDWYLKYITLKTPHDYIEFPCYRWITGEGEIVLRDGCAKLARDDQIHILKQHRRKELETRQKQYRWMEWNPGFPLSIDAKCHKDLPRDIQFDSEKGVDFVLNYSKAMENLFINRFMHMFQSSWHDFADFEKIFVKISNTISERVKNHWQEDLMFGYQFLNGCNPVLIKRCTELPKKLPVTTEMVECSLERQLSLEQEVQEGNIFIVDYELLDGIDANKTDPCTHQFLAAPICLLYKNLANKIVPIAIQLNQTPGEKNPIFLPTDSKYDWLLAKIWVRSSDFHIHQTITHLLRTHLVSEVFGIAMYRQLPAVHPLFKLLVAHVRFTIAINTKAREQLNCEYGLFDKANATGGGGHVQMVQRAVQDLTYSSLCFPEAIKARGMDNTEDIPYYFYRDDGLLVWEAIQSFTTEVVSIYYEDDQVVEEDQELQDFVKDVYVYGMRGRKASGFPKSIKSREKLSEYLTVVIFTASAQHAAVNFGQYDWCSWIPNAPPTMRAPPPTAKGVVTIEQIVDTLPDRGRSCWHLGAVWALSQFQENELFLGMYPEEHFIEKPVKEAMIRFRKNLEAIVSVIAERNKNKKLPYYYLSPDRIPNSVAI
# Method in brief: (§2)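 Source is rat polymorphonuclear leukocyte (PMN) 5-lipoxygenase. IC50 values come from nonlinear regression analysis, significant at p < 0.05.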
# [3] = molecular target: T1, Polyunsaturated fatty acid 5-lipoxygenase; assay: as §1; remark: listed apart in the source
# [4] = molecular target: T2, Polyunsaturated fatty acid 5-lipoxygenase (Rattus norvegicus) (UniProt P12527); assay: Ability to inhibit Lipoxygenase in vitro was determined; NA is <50% inhibition at 100 uM; method in brief: as §2
# T2 sequence (whole entry): T1 sequence (P12527 whole entry)
# [5] = organism: Rattus norvegicus; assay: Tested for metabolic activation counted as mean number of revertants in strains TA98, TA100, TA1535, and TA1538, three plates per treatment at 5.0 mg per plate, without activation in the absence of S-9 rat liver homogenates in Ames test; type: functional, organism-based
# [6] = organism: Rattus norvegicus; assay: Tested for metabolic activation counted as mean number of revertants in strains TA98, TA100, TA1535, and TA1538, three plates per treatment at 5.0 mg per plate, with activation provided by S-9 rat liver homogenates in Ames test; type: functional, organism-based
# [7] = organism: Rattus norvegicus; assay: Tested for metabolic activation counted as mean number of revertants in strains TA98, TA100, TA1535, and TA1538, three plates per treatment at 0.15 mg per plate, without activation in the absence of S-9 rat liver homogenates in Ames test; type: functional, organism-based
# [8] = organism: Rattus norvegicus; assay: Tested for metabolic activation counted as mean number of revertants in strains TA98, TA100, TA1535, and TA1538, three plates per treatment at 1.5 mg per plate, with activation provided by S-9 rat liver homogenates in Ames test; type: functional, organism-based
# [9] = organism: Rattus norvegicus; assay: Tested for metabolic activation counted as mean number of revertants in strains TA98, TA100, TA1535, and TA1538, three plates per treatment at 0.05 mg per plate, with activation provided by S-9 rat liver homogenates in Ames test; type: functional, organism-based
# [10] = organism: Rattus norvegicus; assay: Tested for metabolic activation counted as mean number of revertants in strains TA98, TA100, TA1535, and TA1538, three plates per treatment at 1.5 mg per plate, without activation in the absence of S-9 rat liver homogenates in Ames test; type: functional, organism-based
# [11] = organism: Rattus norvegicus; assay: Tested for metabolic activation counted as mean number of revertants in strains TA98, TA100, TA1535, and TA1538, three plates per treatment at 0.05 mg per plate, without activation in the absence of S-9 rat liver homogenates in Ames test; type: functional, organism-based
# [12] = organism: Rattus norvegicus; assay: Tested for metabolic activation counted as mean number of revertants in strains TA98, TA100, TA1535, and TA1538, three plates per treatment at 0.15 mg per plate, with activation provided by S-9 rat liver homogenates in Ames test; type: functional, organism-based
# [13] = organism: Rattus norvegicus; assay: Tested for metabolic activation counted as mean number of revertants in strains TA98, TA100, TA1535, and TA1538, three plates per treatment at 0.5 mg per plate, with activation provided by S-9 rat liver homogenates in Ames test; type: functional, organism-based
# [14] = molecular target: T2, Polyunsaturated fatty acid 5-lipoxygenase (Rattus norvegicus); assay: Ability to inhibit the rat Lipoxygenase in vitro was determined; NA is <50% inhibition at 100 uM; method in brief: as §2
smiles,measurement,setting,value
COC(=O)CCC(=O)Nc1cccc(OCc2nc3ccccc3o2)c1,inhibition in vivo at 50 mg/kg,[1],-65%
same,pIC50,[2],4.16
COC(=O)C1CC(=O)N(c2cccc(OCc3nc4ccccc4s3)c2)C1 (stereo not drawn),pIC50,[3],4.85
COC(=O)CC(=O)Nc1cccc(OCc2nc3ccccc3n2C)c1,inhibition,[4],< 50%
same,inhibition in vivo at 50 mg/kg,[1],5%
O=C1CCC(=O)N1c1cccc(OCc2nc3ccccc3s2)c1,inhibition,[4],< 50%
same,inhibition in vivo at 50 mg/kg,[1],18%
COC(=O)CCC(=O)Nc1cccc(Oc2nc3ccccc3s2)c1,inhibition in vivo at 50 mg/kg,[1],7%
same,pIC50,[3],4.57
COC(=O)CCC(=O)Nc1cccc(OCc2ccc3ccccc3n2)c1,Mean no. of revertants,[5],2260
same,Mean no. of revertants,[6],2880
same,Mean no. of revertants,[7],25
same,inhibition in vivo at 50 mg/kg,[1],43%
same,Mean no. of revertants,[8],2770
same,Mean no. of revertants,[9],15
same,Mean no. of revertants,[10],2930
same,Mean no. of revertants,[11],24
same,Mean no. of revertants,[12],15
same,Mean no. of revertants,[13],566
COC(=O)CC(=O)Nc1cccc(OCc2nc3ccccc3s2)c1,inhibition in vivo at 50 mg/kg,[1],58%
same,pIC50,[2],4.77
Cn1c(COc2cccc(N3C(=O)CCC3=O)c2)nc2ccccc21,inhibition,[4],< 50%
COC(=O)CCC(=O)Nc1cccc(OCC(=O)Nc2ccccc2)c1,inhibition,[4],< 50%
same,inhibition in vivo at 50 mg/kg,[1],7%
CCCCCC(O)c1cccc(OCc2ccc3ccccc3n2)c1 (stereo not drawn) [REV-5901],inhibition in vivo at 50 mg/kg,[1],60.2%
CCCc1c(OCCCCc2nnn[nH]2)ccc(C(C)=O)c1O [TOMELUKAST],inhibition in vivo at 50 mg/kg,[1],79.7%
same,pIC50,[3],4.72
Cn1c(COc2cccc(NC(=O)CCC(=O)O)c2)nc2ccccc21,inhibition,[14],< 50%
